Screening data (PubChem)
PRMT1 inh = blocks human protein arginine methyltransferase 1. inhibition, % at 2.79 µM. Q99873. 370,000 compounds, 1.3% hits. recombinant PRMT1, activity-based probe fluorescence polarization;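 active means inhibition above about 21% made by adding two undisclosed values, limit read from the data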
HTRA1 inh = HTRA1 (human) protease inhibition; Q92743; recombinant HTRA1, FP-rhodamine activity-based probe, fluorescence polarization; inhibition, % at 5.96 µM; 340,000 compounds, 0.5% hits; AID 504803; in the data active means inhibition above about 36%;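 further: 0% = enzyme with DMSO and 100% = wells lacking enzyme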
Target sequence (Q92743 whole entry, looked up): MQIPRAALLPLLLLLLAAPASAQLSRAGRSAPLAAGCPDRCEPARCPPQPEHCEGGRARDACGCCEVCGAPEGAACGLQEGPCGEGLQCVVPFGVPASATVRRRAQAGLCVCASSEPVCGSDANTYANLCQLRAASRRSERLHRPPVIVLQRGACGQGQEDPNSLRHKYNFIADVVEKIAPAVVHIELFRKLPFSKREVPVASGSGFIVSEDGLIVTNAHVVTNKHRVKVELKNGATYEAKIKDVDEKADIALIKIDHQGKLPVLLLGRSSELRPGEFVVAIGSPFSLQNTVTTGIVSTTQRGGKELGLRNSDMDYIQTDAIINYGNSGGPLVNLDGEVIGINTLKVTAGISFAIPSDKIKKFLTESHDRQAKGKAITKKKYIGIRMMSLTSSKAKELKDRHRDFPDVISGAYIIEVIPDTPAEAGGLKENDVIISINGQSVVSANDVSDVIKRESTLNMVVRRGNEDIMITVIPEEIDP
rCAG binder = molecules binding r(CAG) RNA repeats; 370,000 compounds, 1.3% hits; r(CAG) RNA repeat, TO-PRO-1 dye displacement fluorescence; inhibition, % at 3 µM; AID 651821;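 active means inhibition above the plate cutoff, the mean of all test compounds on that plate plus 3 SD, cut at about 35% in these data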;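 further: 0% = DMSO alone and 100% = 100 µM mitoxantrone as full dye displacement; higher means more dye released from RNA so lower well fluorescence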
DAGLB inh = diacylglycerol lipase beta (human) inhibition; 340,000 compounds, 0.059% hits; HEK293T DAGLB membrane lysate, EnzChek fluorogenic substrate; inhibition, % at 5.17 µM; Q8NCG7; in the data active means inhibition above about 34%;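 further: 0% = enzyme with vehicle and 100% = wells lacking enzyme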
ABHD4 inh = inhibitors of mouse ABHD4. Q8VD66. purified mABHD4, FP-Rh probe fluorescence polarization. inhibition, % at 8.92 µM. 370,000 compounds, 0.54% hits. AID 720543;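 active means inhibition exceeding the mean over every tested compound plus 3 SD, cut at about 30% in these data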;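 further: 0% = plate median of compound wells and 100% = S159A mutant with DMSO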
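Assay system: mABHD4 protein; medium: HEPES pH 7.0, NaCl, Pluronic buffer; dosing: 8.92 µM, single dose; schedule: 45 min + 60 min at 25 °C; signal: FP readout, ex 525 nm / em 598 nm; read-out: normalized percent inhibition of probe labeling; repeats: single replicate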
LEDGF integ inh = blocks HIV-1 LEDGF/p75-dependent DNA integration | TR-FRET IN-LEDGF/p75 DNA integration, Eu/Cy5 | inhibition, % at 3.7 µM | 370,000 compounds, 0.64% hits;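 active means inhibition above the screen-wide mean plus 3 SD, cut at about 13% in these data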;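 further: signal is the Cy5 over europium emission ratio at 671 and 618 nm; 0% = plate median of compound wells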
ABHD4 confirm = confirmation of mouse ABHD4 inhibitors; shares compounds with ABHD4 inh; purified mABHD4, FP-Rh probe fluorescence polarization; inhibition, % at 8.92 µM; 1,800 compounds, 55% hits;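 active means mean inhibition across replicates above the hit cutoff set in the primary screen, cut at about 30% in these data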;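 further: 0% = wild-type ABHD4 with DMSO and 100% = catalytically dead S159A mutant with DMSO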
* marks the source's active call; other numbers are inactive results; / = no result shown; + = active, no number. Shown are actives, neighbours in structure and some others; about 3.2% of the full set was active somewhere.

SMILES	PRMT1 inh	HTRA1 inh	rCAG binder	DAGLB inh	ABHD4 inh	LEDGF integ inh	ABHD4 confirm
O=C(O)c1cc(-c2ccc(/C=N/NC(=S)Nc3ccccc3)o2)ccc1Cl	11.8	/	26.4	/	39.2*	5.6	50.1*
CCOC(=O)N1CCN(C(=O)C2CCN(S(=O)(=O)c3ccc(Cl)cc3)CC2)CC1	-2.4	0.5	-3.6	-0.2	3.4	-2.1	/
Nc1[nH]nc2ncc3cc4ccccc4nc3c12	3.4	13.1	5.6	3.5	2.7	0.9	/
COc1cccc2c1-c1c(O)cccc1C2=O	-2.0	-0.9	4.1	3.5	-0.8	3.6	/
Nc1[nH]c(C(=O)c2ccccc2)c(-c2ccc(Cl)cc2Cl)c1C(=O)NCCc1c[nH]c2ccccc12	2.2	/	14.0	/	32.8*	-3.2	25.9
COc1ccccc1CCNC(=O)c1ccc(Br)s1	-1.0	-11.9	-7.4	-3.8	118.5*	-4.8	-12.4
Oc1ccc(C=NNc2nc3ccccc3s2)c(O)c1	-3.6	35.4	20.4	4.5	42.5*	-2.8	35.9*
Cn1c(=O)cc(Nc2ccccc2)[nH]c1=O	0.4	-1.5	0.2	-1.4	-2.0	-1.0	/
CCCCOC(=O)c1ccc(Nc2ncnc3nc[nH]c23)cc1	-2.0	-6.3	1.6	-1.3	0.0	1.6	/
CC(C)c1ccc(NC(=O)C(c2ccccc2)N2CCN(C(=O)c3ccco3)CC2)cc1 (configuration not stated)	-1.3	-21.4	-2.9	-3.5	-4.1	5.1	/
O=C(c1ccc([N+](=O)[O-])cc1)N1CCN(C(=O)c2ccco2)CC1	-1.8	-0.8	-3.2	2.2	4.8	3.1	/
Nc1[nH]c(C(=O)c2ccccc2)c(-c2ccc(Cl)c(Cl)c2)c1C(=O)NCCc1c[nH]c2ccccc12	1.0	/	14.0	/	32.6*	-0.7	18.7
CCOc1ccc(Br)cc1S(=O)(=O)Nc1ccc(C(=O)Nc2ccccc2OC)cc1	3.0	-54.0	15.4	1.6	-34.5	2.4	/
O=[N+]([O-])c1cccc(-c2ccc(CN3CCN(c4ccccc4)CC3)o2)c1	5.7	-2.9	4.1	-4.3	-8.4	3.5	/
CCc1cc(-c2ccc3c(c2)COc2c4ccccc4nn2-3)on1	10.5	-21.8	15.5	-4.3	31.6*	0.1	-7.3
CCN1C(=O)[C@H]2[C@@H](c3ccc(C(F)(F)F)cc3)N[C@]3(CCCN(Cc4ccc(OC)cc4)C3=O)[C@H]2C1=O	2.0	6.1	-0.1	4.8	-2.0	2.3	/
CC(=NNc1nc2ccccc2o1)c1ncccn1	-0.1	11.5	2.1	8.6	30.9*	-9.5	24.2
Cc1c(NC(=O)c2ccc(Cl)c([N+](=O)[O-])c2)cccc1-n1cnnn1	-1.1	-16.8	3.5	0.2	-2.7	6.9	/
Nc1[nH]c(C(=O)c2ccccc2)c(-c2ccc3c(c2)OCO3)c1C(=O)NCCc1c[nH]c2ccccc12	-2.6	/	13.9	/	33.3*	2.5	39.0*
CCNC(=S)NNC(=O)c1cnccn1	-4.5	/	1.2	/	45.6*	-1.2	53.6*
COc1cccc(C(C(=O)NC2CCCC2)N2CCN(c3cc(C)ccc3C)CC2)c1OC (configuration not stated)	3.2	/	5.5	/	47.9*	-2.4	6.1
COc1ccc(N2CCN(C(=O)Cn3cncn3)CC2)cc1	-0.7	1.0	-1.6	-1.6	36.6*	0.5	2.5
Cc1cc(C)c(C#N)c(OCc2ccc(Cl)nc2)n1	-0.7	-3.9	-3.0	-4.7	-3.8	0.2	/
Fc1ccc(C2=CC(c3ccc(Br)o3)n3ncnc3N2)cc1 (configuration not stated)	/	0.9	/	-33.8	/	/	/
Cc1ccccc1NC(=O)Cc1nc(COC(=O)c2cc([N+](=O)[O-])ccc2N)cs1	1.3	-15.6	8.7	1.6	62.3*	-9.3	125.8*
SMILES	PRMT1 inh	HTRA1 inh	rCAG binder	DAGLB inh	ABHD4 inh	LEDGF integ inh	ABHD4 confirm
Nc1c(C(=O)Nc2ccc(S(=O)(=O)N3CCCC3)cc2)sc2nc3ccc(OC(F)(F)F)cc3cc12	/	-18.5	/	6.5	/	/	/
CCc1ccc(NC2=CC(=O)CC(c3ccco3)C2)cc1 (configuration not stated)	5.1	0.8	3.3	-2.7	37.5*	9.1	12.0
COc1ccc(Br)c(C(=O)Nc2cccc(Cl)c2Cl)c1	-2.8	-14.3	0.0	-5.2	-1.6	-1.4	/
COc1ccc(NC(=S)Nc2ccc(S(=O)(=O)N3CCOCC3)cc2)c(OC)c1	0.7	-0.4	6.2	-2.5	5.0	4.1	/
COc1ccc2c(c1)c(/C=N/Nc1nc3ccccc3[nH]1)c(C)n2C	5.7	29.3	16.9	2.9	33.0*	-8.2	59.4*
CN(CC(=O)Nc1cccc(F)c1)C(=O)c1ccccc1CCc1ccccc1	-2.3	-36.8	-0.4	-3.3	36.0*	1.4	-20.0
O=C(Nc1ccc2c(c1)C(=O)N(CC1CCCO1)C2=O)c1cccc(Br)c1 (configuration not stated)	-1.0	-39.7	5.6	-1.6	-3.7	2.0	/
CCC(C(=O)OCC(=O)C1(O)CCC2C3CCC4=CC(=O)CCC4(C)C3C(O)CC21C)C(C)C (configuration not stated)	-0.1	-26.2	0.9	-5.2	-6.2	-3.3	/
CSc1ccc(CNc2ccc(Cl)cc2)cc1	1.4	-2.6	-2.1	-9.5	+	-1.2	-5.9
Cc1ccc2c(c1)N1C(=O)c3ccccc3C1C1=C(CC(C)(C)CC1=O)N2 (configuration not stated)	2.9	-3.4	-2.8	-3.7	30.4*	1.5	45.8*
Cc1c(Cl)cccc1N/C(SCC(=O)N1CCCCCC1)=C(/C#N)c1nc2ccccc2s1	-1.5	-3.1	3.6	-0.8	35.0*	-0.7	34.3*
O=C(CNc1cccc2ccccc12)N/N=C/c1ccccn1	0.5	/	7.1	/	38.7*	-0.2	30.6*
CCN(CC)c1ccc2cc(C(N)=O)c(=O)oc2c1	-3.5	9.7	-3.9	-6.2	41.4*	2.7	4.4
O=C(Nc1ccc(S(=O)(=O)Nc2nccs2)cc1)c1ccc(S(=O)(=O)N2CCOCC2)cc1	0.0	2.2	22.2	2.8	-12.6	-3.8	/
NNc1nc2c(F)cccc2s1	7.3	23.8	33.0	-1.6	76.8*	1.5	31.8*
C[C@@H]1COc2cc(N3CCC[C@H]3CO)ccc2S(=O)(=O)N1	-3.3	/	1.8	/	4.2	2.7	/
Nc1ncnc2c1CN(Cc1ccccc1)CC2	0.8	-3.0	2.4	1.3	72.0*	-1.9	-7.0
O=C(N/N=C/c1cccs1)c1ccccn1	-4.0	-2.6	-2.3	2.8	3.2	-7.5	/
O=C(O)c1ccc(NCCc2ccc(Cl)cc2)c([N+](=O)[O-])c1	4.7	-6.7	14.4	9.8	57.4*	-0.8	53.0*
COc1ccc([N+](=O)[O-])cc1NC(=O)CCN1CCN(CCO)CC1	-7.5	6.3	-1.0	-3.2	-9.2	5.0	/
COC(=O)C1=C(C)N(Cc2ccccc2C(F)(F)F)C(=NCc2ccc(OC)cc2)NC1c1cccc(F)c1 (configuration not stated)	-0.5	/	5.4	/	42.3*	-2.7	66.4*
CC(C)(C)NC(=O)C(c1ccc(C(F)(F)F)cc1)n1c(=O)c(-c2ccco2)nc2ccccc21 (configuration not stated)	20.8	/	27.0	/	-11.4	1.9	/
